Results: ChEMBL document CHEMBL2311407, “Design and synthesis of diazatricyclodecane agonists of the G-protein-coupled receptor 119” (J Med Chem, 2013)
≈ marks a conversion by molar mass, not a printed value.

Legend:
[1] = AUC in Beagle dog at 1 mg/kg, iv; type: ADME, organism-based, Canis lupus familiaris; design: dose 1 mg/kg, route intravenous; conditions: plasma
In short: (§1)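 Male beagle dogs received 1 mg/kg iv at 2 mL/kg in 5% dimethylacetamide/75% PEG200/20% (30% SBE-CD). Plasma concentrations are total drug. Values are the mean of two animals.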

[2] = Tmax in Beagle dog at 30 mg/kg, po administered as spray dried dispersion; type: ADME, organism-based, Canis lupus familiaris; design: dose 30 mg/kg, route oral; conditions: in vivo
In short: (§2)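 Oral gavage in male beagle dogs at 10, 30 or 100 mg/kg, 5 mL/kg, as 25% spray dried dispersion in 20 mM Tris buffer in 0.5% methylcellulose and 0.5% HPMCAS-HF, pH 7.4. Plasma concentrations are total drug. Values are the mean of two animals. F is based on 1 mg/kg iv dog data.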

[3] = Tmax in Sprague-Dawley rat at 3 mg/kg, po administered as spray dried dispersion; type: ADME, organism-based; design: dose 3 mg/kg, route oral; conditions: in vivo
In short: (§3)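 Rats were dosed po at 0.6 mL/kg with a 25% amorphous spray dried dispersion (with HPMCAS-HF) in 20 mM Tris buffer with 0.5% methylcellulose + 0.5% HPMCAS-HF, pH 7.4. Plasma concentrations are total drug. Data are mean ± SD of three animals. F is based on 1 mg/kg rat iv data.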

[4] = Clearance in Beagle dog at 1 mg/kg, iv; type: ADME, organism-based, Canis lupus familiaris; design: dose 1 mg/kg, route intravenous; conditions: in vivo; in short: as §1
[5] = Cmax in Sprague-Dawley rat at 3 mg/kg, po dosing of milled material in 0.5% methylcellulose; type: ADME, organism-based; design: dose 3 mg/kg, route oral; conditions: in vivo
In short: (§4)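 Rat po dosing of milled material (2−25 μm premilling, about 190 nm postmilling) suspended in 0.5% methylcellulose. Plasma concentrations are total drug. Data are mean ± SD of three animals. F is calculated from 1 mg/kg rat iv data.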

[6] = Tmax in Sprague-Dawley rat at 30 mg/kg, po dosing of milled material in 0.5% methylcellulose; type: ADME, organism-based; design: dose 30 mg/kg, route oral; conditions: in vivo
In short: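 Nanomilled material (about 190 nm after milling) was suspended in 0.5% methylcellulose and dosed orally to rats. Plasma concentrations are reported as total drug. Values are mean ± SD from three animals.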

[7] = Cmax in Beagle dog at 30 mg/kg, po administered as spray dried dispersion; type: ADME, organism-based, Canis lupus familiaris; design: dose 30 mg/kg, route oral; conditions: in vivo; in short: as §2
[8] = Apparent intrinsic clearance in human liver microsomes; type: ADME, Microsome; conditions: read-out: CLH(app)
[9] = Tmax in Sprague-Dawley rat at 3 mg/kg, po dosing in 0.5% methylcellulose; type: ADME, organism-based; design: dose 3 mg/kg, route oral; conditions: in vivo
In short: (§5)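 Rats were dosed orally at 3 mg/kg in 0.5% methylcellulose. Plasma concentrations are total drug. Data are mean ± SD of three animals. F is based on 1 mg/kg rat iv PK.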

[10] = Thermodynamic solubility of the compound in PBS at pH 7.4; type: physicochemical; conditions: read-out: Therm_solubility
[11] = AUC in Beagle dog at 3 mg/kg, po administered as spray dried dispersion; type: ADME, organism-based, Canis lupus familiaris; design: dose 3 mg/kg, route oral; conditions: plasma
In short: (§6)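 Male beagle dogs were dosed po at 3 mg/kg, 0.6 mL/kg, as 25% spray dried dispersion in 20 mM Tris buffer with 0.5% methylcellulose + 0.5% HPMCAS-HF, pH 7.4. Plasma concentrations are total drug. Values are the mean of two animals. F is calculated against 1 mg/kg iv dog data.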

[12] = Cmax in Sprague-Dawley rat at 3 mg/kg, po administered as spray dried dispersion; type: ADME, organism-based; design: dose 3 mg/kg, route oral; conditions: in vivo; in short: as §3
[13] = Apparent permeability in MDCK2 cells; type: ADME, cell-based, Canis lupus familiaris, MDCK-II; conditions: dog, MDCK
[14] = AUC in Sprague-Dawley rat at 3 mg/kg, po dosing of milled material in 0.5% methylcellulose; type: ADME, organism-based; design: dose 3 mg/kg, route oral; conditions: in vivo; in short: as §4
[15] = Fraction unbound in Sprague-Dawley rat plasma; type: ADME, cell-free
[16] = Cmax in Beagle dog at 3 mg/kg, po administered as spray dried dispersion; type: ADME, organism-based, Canis lupus familiaris; design: dose 3 mg/kg, route oral; conditions: in vivo; in short: as §6
[17] = AUC in Sprague-Dawley rat at 30 mg/kg, po administered as spray dried dispersion; type: ADME, organism-based; design: dose 30 mg/kg, route oral; conditions: plasma; in short: as §3
[18] = Oral bioavailability in Sprague-Dawley rat at 3 mg/kg administered as spray dried dispersion; type: ADME, organism-based; conditions: in vivo; in short: as §3
[19] = Volume of distribution at steady state in Beagle dog at 1 mg/kg, iv; type: ADME, organism-based, Canis lupus familiaris; design: dose 1 mg/kg, route intravenous; conditions: in vivo, read-out: Vdss
In short: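 Male beagle dogs received 1 mg/kg iv at 2 mL/kg in 5% DMA/75% PEG200/20% (30% SBE-CD). Plasma concentrations are reported as total drug. Parameters are means from two animals.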

[20] = Oral bioavailability in Sprague-Dawley rat at 3 mg/kg dosed as milled material in 0.5% methylcellulose; type: ADME, organism-based; conditions: in vivo; in short: as §4
[21] = Cmax in Beagle dog at 100 mg/kg, po administered as spray dried dispersion; type: ADME, organism-based, Canis lupus familiaris; design: dose 100 mg/kg, route oral; conditions: in vivo; in short: as §2
[22] = Tmax in Sprague-Dawley rat at 3 mg/kg, po dosing of milled material in 0.5% methylcellulose; type: ADME, organism-based; design: dose 3 mg/kg, route oral; conditions: in vivo; in short: as §4
[23] = Tmax in Beagle dog at 100 mg/kg, po administered as spray dried dispersion; type: ADME, organism-based, Canis lupus familiaris; design: dose 100 mg/kg, route oral; conditions: in vivo; in short: as §2
[24] = Cmax in Sprague-Dawley rat at 3 mg/kg, po dosing in 0.5% methylcellulose; type: ADME, organism-based; design: dose 3 mg/kg, route oral; conditions: in vivo; in short: as §5
[25] = Oral bioavailability in Sprague-Dawley rat at 30 mg/kg administered as spray dried dispersion; type: ADME, organism-based; conditions: in vivo; in short: as §3
[26] = Cmax in Beagle dog at 1 mg/kg, iv; type: ADME, organism-based, Canis lupus familiaris; design: dose 1 mg/kg, route intravenous; conditions: in vivo; in short: as §1

AUC [1]: 4730 ng·h/mL
Tmax [2]: 1 h
Tmax [3]: 4.7 h
clearance [4]: 1.74 mL/min/kg
Cmax [5]: 255 ng/mL
Tmax [6]: 6 h
Cmax [7]: 3750 ng/mL
CLint scaled [8]: < 9.5 mL/min/kg
Tmax [9]: 3 h
solubility thermodynamic [10]: 0.7 µg/mL (≈ 1.38 µM)
AUC [11]: 8580 ng·h/mL
Cmax [12]: 484 ng/mL
Papp [13]: 3.5 ×10⁻⁶ cm/s
AUC [14]: 3180 ng·h/mL
fraction unbound [15]: 0.01
Cmax [16]: 812 ng/mL
AUC [17]: 49100 ng·h/mL
bioavailability [18]: > 100%
Vd [19]: 3.7 L/kg
bioavailability [20]: 78%
Cmax [21]: 6030 ng/mL
Tmax [22]: 4.7 h
Tmax [23]: 1.5 h
Cmax [24]: 24.2 ng/mL
bioavailability [25]: > 100%
Cmax [26]: 515 ng/mL
SMILES: Cc1c(Oc2ccc(-n3cnnn3)cc2F)ncnc1N1C2CC3CC1CC(C2)N3C(=O)OC1(C)CC1
